# Measurements from different studies.
# Protocols differ between the studies behind these lines.
# Organism: Staphylococcus aureus
# Observed: microbial growth
SMILES,test,test system,setting,MIC
CC1(C)S[C@@H]2[C@H](NC(=O)[C@H](N)c3ccccc3)C(=O)N2[C@H]1C(=O)O,broth dilution,CCARM3090,,16 µg/mL
CCOc1ccc(-c2nc3cc(-c4nc5cc(N6CCN(C)CC6)ccc5[nH]4)ccc3[nH]2)cc1,broth dilution,29213,24 h,2 to 4 µg/mL
CC(C)Oc1c(NC(=O)c2ccc(NC(=O)[C@H](CC(N)=O)NC(=O)c3ccc(C#Cc4ccc(C#N)cc4)cc3)cc2)ccc(C(=O)Nc2ccc(C(=O)O)cc2)c1O,,ATCC29213,,≤ 0.03 µg/mL
CC(=O)NCN1N=C(C)C(=NNn2c(-c3ccccc3)nc3ccccc3c2=O)C1=O,broth dilution,,24 h,59.9 µM
Cc1cc(C)cc(NC(=O)Nc2ccc(N3CCCCC3)cc2)c1,,,,> 128 µg/mL
COc1cccc(OC)c1C(=O)N[C@@H]1C(=O)N2[C@@H]1SC(C)(C)[C@@H]2C(=O)O,,129,clinical isolate,37.5 µM
O=C(O)CN1C(=O)/C(=C/c2c3ccccc3c(-c3ccc(N(c4ccccc4)c4ccccc4)cc3)c3ccccc23)SC1=S,broth dilution,ATCC6538,,> 1000 µg/mL
CN1CCN(CCOc2cc(OC3CCOCC3)c3c(Nc4c(Cl)ccc5c4OCO5)ncnc3c2)CC1,,NCTC8325,,> 30 µM
Clc1ccc(-c2nc3ccccc3[nH]2)cc1Cl,broth dilution,ATCC29213 MSSA,,32 µg/mL
C/C=C(\C)c1cc(OC(=O)c2c(O)c(C)c(O)c(Cl)c2/C(C)=C/C)c(C)c(O)c1C(=O)O,broth dilution,MRSA,,64 µg/mL
COc1cc(OC)c2cc(C(=O)NCc3ccc(Br)cc3)cc(O)c2c1,broth dilution,ATCC29213 MSSA,,32 µg/mL
Cc1ccc(C)n1-c1ccc(-c2nnc(-c3ccc(O)cc3)[nH]2)cc1,broth dilution,ATCC11632,18 h,8 µg/mL
C[C@@H](O)[C@H]1C(=O)N2C(C(=O)O)=C(SCCN=CN)C[C@H]12,,MRSA,,32 µg/mL
CCCCCCC#Cc1cncc(-c2nnc(SCc3ccc(Cl)cc3)n2C2CC2)c1,,MRSA,drug-resistant strain,≥ 20 µg/mL
CNC(=O)c1cc(Oc2ccc(NC(=O)NC34CC5CC(CC(C5)C3)C4)cc2)ccn1,,NCTC8325,,> 100 µM
Clc1ccc(-c2nc3ccccc3[nH]2)c(Cl)c1,broth dilution,ATCC29213 MSSA,,128 µg/mL
O=C(CCCCCCCC[P+](c1ccccc1)(c1ccccc1)c1ccccc1)Nc1ccc(O)c(O)c1.[Br-],broth dilution,ATCC43300 MRSA,18 h,> 32 µg/mL
Clc1ccccc1-c1nc2ccccc2[nH]1,broth dilution,ATCC29213 MSSA,,64 µg/mL
CC(C)Oc1c(NC(=O)c2ccc(NC(=O)[C@H](CC(N)=O)NC(=O)c3ccc(NC(=O)c4ccc(C#N)c(Cl)c4)cc3)cc2)ccc(C(=O)Nc2ccc(C(=O)O)cc2)c1O,,ATCC29213,,< 0.03 µg/mL
CCc1cnn2c(NCc3ccc[n+]([O-])c3)cc(N3CCCC[C@H]3CCO)nc12,,NCTC8325,,> 30 µM
O=C1NC(=S)S/C1=C\c1ccc(-c2ccc(N(c3ccccc3)c3ccccc3)cc2)c2ccccc12,broth dilution,ATCC6538,,500 µg/mL
CC(C)Oc1c(NC(=O)c2ccc(NC(=O)[C@H](CC(N)=O)NC(=O)c3ccc(NC(=O)c4cc(C#N)cn4C)cc3)cc2)ccc(C(=O)Nc2ccc(C(=O)O)cc2)c1O,,ATCC29213,,64 µg/mL
C=CCn1c(-c2ccc(Cl)cc2)nc2ccc(C)cc21,broth dilution,ATCC29213 MSSA,,32 µg/mL
C/C=C(\C)c1cc(OC(=O)c2c(C)c(Cl)c(O)c(Cl)c2O)c(C)c(O)c1C(=O)O,broth dilution,ATCC29213,,64 µg/mL
COc1c(C)c(OC(C)=O)c(C)c(O)c1C(=O)/C=C/c1ccccc1,broth dilution,ATCC25923,,2500 µg/mL
Cn1cc(NC(=O)C(CC(N)=O)NC(=O)c2ccc(NC(=O)c3ccc(C#N)cc3)cc2)cc1-c1nc2ccc(C(=O)Nc3ccc(C(=O)O)cc3)c(O)c2[nH]1 (centres unmarked),,ATCC29213,,> 64 µg/mL
NC[C@H]1O[C@H](O[C@H]2[C@H](O)[C@@H](O[C@H]3O[C@H](CO)[C@@H](O)[C@H](N)[C@H]3O)[C@H](N)C[C@@H]2N)[C@H](N)C[C@@H]1O,,156,clinical isolate,12.5 µM
Fc1ccccc1NCc1ccc(Oc2ccccn2)cc1,,,,1.6 µg/mL
COC(=O)c1sc(C(C)(C)C)cc1NC(=O)Nc1ccc(C)cc1,,NCTC8325,,> 100 µM
CCC1(C)CC(OC(=O)CSc2nnc(N)[nH]2)C2(C)C(C)CCC3(CCC(=O)C32)C(C)C1O (centres unmarked),,,,0.5 µg/mL
Cc1ccc2nc(-c3c(F)cccc3Cl)[nH]c2c1,broth dilution,ATCC29213 MSSA,,64 µg/mL
Cc1nc(Nc2ncc(C(=O)Nc3c(C)cccc3Cl)s2)cc(N2CCN(CCO)CC2)n1,,NCTC8325,,> 30 µM
CN[C@H](CC(C)C)C(=O)N[C@H]1C(=O)N[C@@H](CC(N)=O)C(=O)N[C@H]2C(=O)N[C@H]3C(=O)N[C@H](C(=O)N[C@H](C(=O)O)c4cc(O)cc(O)c4-c4cc3ccc4O)[C@H](O)c3ccc(c(Cl)c3)Oc3cc2cc(c3O[C@@H]2O[C@H](CO)[C@@H](O)[C@H](O)[C@H]2O[C@H]2C[C@](C)(N)[C@H](O)[C@H](C)O2)Oc2ccc(cc2Cl)[C@H]1O,broth dilution,6917,,1 µg/mL
O=C(O)CN1C(=O)/C(=C/c2ccc(-c3ccc(N(c4ccccc4)c4ccccc4)cc3)c3ccccc23)NC1=S,broth dilution,ATCC43300,,> 1000 µg/mL
C[n+]1ccc(/C=C2\Sc3ccccc3N2CCCN2CCCCC2)c2ccccc21.[I-],broth dilution,ATCCBAA44,,4 µg/mL
COc1cc2c(Nc3ccc(NC(=O)c4ccccc4)cc3)ncnc2cc1OCCCN1CCOCC1,,NCTC8325,,> 30 µM
CC(C)(O/N=C(\C(=O)N[C@@H]1C(=O)N2C(C(=O)[O-])=C(C[n+]3ccccc3)CS[C@H]12)c1csc(N)n1)C(=O)O,,MRSA,18 h,> 128 µg/mL
CO[C@H]1/C=C/O[C@@]2(C)Oc3c(C)c(O)c4c(O)c(c(/C=N/N5CCN(C)CC5)c(O)c4c3C2=O)NC(=O)/C(C)=C\C=C\[C@H](C)[C@H](O)[C@@H](C)[C@@H](O)[C@@H](C)[C@H](OC(C)=O)[C@@H]1C,,NCTC8325,,0.009 to 0.018 µM
CC1=NN(CNc2c(O)c(S(=O)(=O)O)cc3ccccc23)C(=O)C1=NNn1c(-c2ccccc2)nc2ccccc2c1=O,broth dilution,,24 h,83.7 µM
Nc1nccc(Oc2ccc(NC(=O)c3c[nH]cc(-c4ccc(F)cc4)c3=O)cc2F)c1Cl,,NCTC8325,,> 30 µM
CO[C@H]1[C@H](O[C@H]([C@H]2O[C@@H](n3ccc(=O)[nH]c3=O)[C@H](O)[C@@H]2O)[C@H](NCCCNC(=O)[C@@H](NC(=O)[C@@H](NC(=O)N[C@H](C(=O)O)C(C)C)[C@@H]2CCNC(=N)N2)[C@@H](O)C(C)C)C(=O)O)O[C@H](CN)[C@H]1O,,NEWMAN,,> 32 µg/mL
